The record followed here is ChEMBL document CHEMBL1158601, “Discovery of a novel series of CXCR3 antagonists” (Bioorg Med Chem Lett, 2010).

Data set [1] concerns the target T1, C-X-C chemokine receptor type 5 (Homo sapiens) (UniProt P32302).
T1 sequence (whole entry): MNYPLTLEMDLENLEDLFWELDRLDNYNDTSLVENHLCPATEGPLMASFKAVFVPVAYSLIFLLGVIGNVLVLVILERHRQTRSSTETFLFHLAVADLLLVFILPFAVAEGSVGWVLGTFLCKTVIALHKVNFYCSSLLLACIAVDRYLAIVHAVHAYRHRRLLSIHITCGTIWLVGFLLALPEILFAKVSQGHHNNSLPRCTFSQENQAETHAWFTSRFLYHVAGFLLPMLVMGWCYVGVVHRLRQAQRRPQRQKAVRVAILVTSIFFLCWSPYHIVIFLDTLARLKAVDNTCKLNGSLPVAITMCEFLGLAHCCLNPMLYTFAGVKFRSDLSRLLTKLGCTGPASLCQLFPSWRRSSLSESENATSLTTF
Briefly: Antagonist activity at human CXCR5 expressed in mouse L1.2 cells assessed as inhibition of CXCL13-induced chemotaxis up to 10 uM after 4 hrs. Format: functional, cell-based. The method in brief: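 Counter-screen chemotaxis: CXCR5-overexpressing L1.2 cells stimulated with CXCL13, test compounds up to 10 µM.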

A short description of data set [2]: Half life in mouse at 10 mg/kg, po. It is filed as ADME, organism-based. Set-up: dose 10 mg/kg, route oral. The settings on record: in vivo.
For a further data set, the system named is Mus musculus. Briefly: Clearance in mouse assessed as liver blood flow at 0.2 mg/kg, iv. It is filed as ADME, organism-based. Set-up: dose 0.2 mg/kg, route intravenous. To be noted: in vivo.
Data set [3] can be described thus: Aqueous solubility at pH 7.4. It is filed as physicochemical. To be noted: buffer. The method in brief: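 Aqueous solubility measured at pH 7.4.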
Data set [4] is described as follows: Bioavailability in mouse at 10 mg/kg, po. It is filed as ADME, organism-based. To be noted: in vivo.
The nature of data set [5]: Intrinsic clearance in mouse liver microsomes assessed per mg of protein. Format: ADME, Microsome. Background: Microsomes from liver hold many membrane-bound enzymes, among them those of drug oxidation.
The nature of data set [6]: Volume of distribution at steady state in mouse at 0.2 mg/kg, iv. Format: ADME, organism-based. Set-up: dose 0.2 mg/kg, route intravenous. The settings on record: in vivo, read-out: Vdss.
A short description of data set [7]: Clearance in mouse at 0.2 mg/kg, iv. It is filed as ADME, organism-based. Details: dose 0.2 mg/kg, route intravenous. To be noted: in vivo.

Molecules are shown by their SMILES. Activity calls are given as the source filed them. The calls are words filed in the database; no cut-off is given here.

For the compound `N#Cc1ccc(S(=O)(=O)N(Cc2ccc(-c3nnn[nH]3)c(F)c2)Cc2ccccc2F)cc1`, in data set [1], the result was inactive. In data set [2], the half-life (commonly the time in which the quantity being followed falls by half) is 1 h. In addition, the “Fraction of Liver Blood Flow” value in the data set with Mus musculus is recorded as 30%. In addition, the solubility (as a rule, the concentration that dissolves in the medium under given conditions) in data set [3] was above 100 µM. Moreover, the bioavailability (usually the share of a dose that reaches the circulation, judged against a reference dose that is usually intravenous) in data set [4] was determined as 83%. Moreover, in data set [5], the intrinsic clearance (microsomal CLint) (in general, the capacity of the preparation to metabolise the compound, expressed as a volume cleared per time) amounted to 17 µL/min/mg. Besides, in data set [6], the Vd amounted to 1 L/kg. Also, the clearance (as a rule, the rate of elimination divided by the concentration) in data set [7] was 28.3 mL/min/kg.
